Reference: PMC10692477 (Acta Pharmaceutica Sinica. B, 2023)

Key:
[1] = tested on: BaF3/TEL-AXL mouse xenograft; experiment: BaF3/TEL-AXL cell-derived mouse xenograft model; conditions: for body weight of tumor-bearing mice during the treatment: 4 and 20 mg/kg po qd
[2] = tested on: BaF3/TEL-AXL cells; experiment: BaF3/TEL-AXL cell viability; type: cell-based; conditions: 48 h, read-out: IC50 Cell viability
[3] = tested on: AXL signaling pathway; experiment: GAS6-stimulated AXL signaling in NCI-H1299 cells, Western blot; type: cell-based; conditions: NCI-H1299, 1 h treatment, GAS6 500 ng/mL 15 min
Outline: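 NCI-H1299 cells in exponential growth were serum-deprived for 24 h, then given the test compound for 1 h and stimulated with GAS6 500 ng/mL for 15 min. Lysis was in 1× SDS sample buffer, followed by 10% SDS-PAGE and nitrocellulose transfer.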

[4] = Pharmacokinetics in ICR mice; type: in vivo; conditions: mouse, serum
[5] = tested on: SNU449 cells; experiment: SNU449 cell viability under GAS6; type: cell-based; conditions: same conditions as cell motility; GAS6 500 ng/mL, 24 h
Outline: (§1)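 NCI-H1299 or SNU449 cells were seeded at low density in growth medium and incubated overnight. They were then stimulated with GAS6 500 ng/mL and treated with graded concentrations of the test compound for 24 h. Viability was read by CCK-8.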

[6] = tested on: AXL phosphorylation; experiment: Intratumoral AXL phosphorylation, immunoblotting of tumor tissues; type: in vivo, nude mice; conditions: tumor tissues 1 h after last dosage; 4 and 20 mg/kg groups
[7] = tested on: NCI-H1299 cells; experiment: GAS6-stimulated NCI-H1299 cell migration; type: cell-based; conditions: 20 nmol/L, GAS6 500 ng/mL, 24 h
Outline: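 NCI-H1299 cells (1.5 × 10^5 per well) in serum-free medium were placed in Transwell inserts with 8 μm pores. The lower chamber held serum-free medium with GAS6 500 ng/mL, and the test compound was added to both sides of the membrane. After 24 h, non-migrated cells were swabbed off. Migrated cells were fixed in 90% ethanol for 1 h, stained with 0.1% crystal violet for 15 min at room temperature, and imaged by microscopy.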

[8] = tested on: SNU449 cells; experiment: GAS6-stimulated SNU449 cell invasion; type: cell-based; conditions: 20 nmol/L, GAS6 500 ng/mL, 24 h
Outline: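 SNU449 cells were seeded in top chambers with matrigel-coated membrane inserts. The lower chamber held serum-free medium with GAS6 500 ng/mL, and the test compound was added to both sides. After 24 h, non-invading cells were removed. Invaded cells were fixed in 90% ethanol for 1 h, stained with 0.1% crystal violet for 15 min at room temperature, and imaged.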

[9] = target: c-Met kinase (Homo sapiens, UniProt P08581); experiment: c-Met kinase inhibition, ELISA; type: biochemical
c-Met kinase, sequence (P08581 25-1390): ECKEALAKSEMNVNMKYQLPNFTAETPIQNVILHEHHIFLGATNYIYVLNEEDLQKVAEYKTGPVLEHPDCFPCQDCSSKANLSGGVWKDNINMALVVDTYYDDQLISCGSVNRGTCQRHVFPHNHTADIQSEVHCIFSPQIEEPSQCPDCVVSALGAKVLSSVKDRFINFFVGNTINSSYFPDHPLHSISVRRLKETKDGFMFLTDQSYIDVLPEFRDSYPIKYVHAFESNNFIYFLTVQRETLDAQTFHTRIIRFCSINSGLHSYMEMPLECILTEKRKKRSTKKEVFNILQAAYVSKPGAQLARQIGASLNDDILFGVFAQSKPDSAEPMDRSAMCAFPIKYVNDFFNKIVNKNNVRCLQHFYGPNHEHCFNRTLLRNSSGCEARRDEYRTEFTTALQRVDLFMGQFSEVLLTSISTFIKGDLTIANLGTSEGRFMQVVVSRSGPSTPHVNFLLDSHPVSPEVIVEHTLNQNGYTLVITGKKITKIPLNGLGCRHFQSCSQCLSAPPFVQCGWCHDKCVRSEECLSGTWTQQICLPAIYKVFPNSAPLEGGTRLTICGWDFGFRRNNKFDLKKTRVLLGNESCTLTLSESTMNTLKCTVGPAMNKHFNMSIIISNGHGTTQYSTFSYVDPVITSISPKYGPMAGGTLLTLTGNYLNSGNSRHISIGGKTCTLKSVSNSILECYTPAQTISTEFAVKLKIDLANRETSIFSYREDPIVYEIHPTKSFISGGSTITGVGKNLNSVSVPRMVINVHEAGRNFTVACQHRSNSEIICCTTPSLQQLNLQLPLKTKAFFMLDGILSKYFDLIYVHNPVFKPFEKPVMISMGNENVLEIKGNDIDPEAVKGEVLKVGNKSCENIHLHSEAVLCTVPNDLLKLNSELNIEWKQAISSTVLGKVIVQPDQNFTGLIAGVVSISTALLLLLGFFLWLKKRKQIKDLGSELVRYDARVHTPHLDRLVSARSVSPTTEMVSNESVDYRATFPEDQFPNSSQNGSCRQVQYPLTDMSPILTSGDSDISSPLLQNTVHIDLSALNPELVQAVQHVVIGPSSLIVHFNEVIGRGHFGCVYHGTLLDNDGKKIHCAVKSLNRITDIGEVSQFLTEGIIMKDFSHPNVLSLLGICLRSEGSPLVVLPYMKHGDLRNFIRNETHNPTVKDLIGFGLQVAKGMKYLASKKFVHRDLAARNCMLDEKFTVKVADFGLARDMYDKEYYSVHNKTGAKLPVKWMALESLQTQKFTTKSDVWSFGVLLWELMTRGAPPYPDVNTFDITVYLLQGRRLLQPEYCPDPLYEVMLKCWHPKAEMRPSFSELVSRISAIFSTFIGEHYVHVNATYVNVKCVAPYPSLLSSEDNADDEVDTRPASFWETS
Outline: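 c-Met inhibition was measured by an ELISA-based kinase assay following a previously reported method. IC50 values were calculated from inhibition curves with a modified 4-parameter logistic model, from at least two separate experiments.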

[10] = tested on: E-cadherin expression; experiment: E-cadherin expression in GAS6-stimulated NCI-H1299 cells, immunoblotting; type: cell-based; conditions: NCI-H1299, GAS6 500 ng/mL, 48 h
[11] = tested on: other 55 tested kinases; experiment: Kinase selectivity panel of 62 kinases; type: biochemical, human; conditions: 100 nmol/L
[12] = tested on: NCI-H1299 cells; experiment: NCI-H1299 cell viability under GAS6; type: cell-based; conditions: same conditions as cell motility; GAS6 500 ng/mL, 24 h
Outline: as §1

[13] = tested on: NCI-H1299 cells; experiment: NCI-H1299 cell wound healing assay; type: cell-based; conditions: NCI-H1299, GAS6 500 ng/mL, 24 h
Outline: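 NCI-H1299 monolayers were scratched, then given GAS6 500 ng/mL alone or with graded concentrations of the test compound for 24 h. Wound closure was imaged at 0 and 24 h, in triplicate.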

[14] = tested on: EBC-1 cells; experiment: EBC-1 cell viability; type: cell-based; conditions: Homo sapiens, EBC-1, 72 h, read-out: IC50 viability of EBC-1 cells
Outline: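 EBC-1 cells were seeded at low density in growth medium and incubated overnight. They were then treated with graded concentrations of the test compound for 72 h. Viability was read by CCK-8, and IC50 was obtained by four-parameter concentration–response curve fitting.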

[15] = target: T1, AXL kinase (Homo sapiens, UniProt P30530); experiment: AXL kinase inhibition, ELISA; type: biochemical; conditions: IC50 AXL kinase, ELISA; mean ± SD of two independent experiments
T1 sequence (P30530 26-894): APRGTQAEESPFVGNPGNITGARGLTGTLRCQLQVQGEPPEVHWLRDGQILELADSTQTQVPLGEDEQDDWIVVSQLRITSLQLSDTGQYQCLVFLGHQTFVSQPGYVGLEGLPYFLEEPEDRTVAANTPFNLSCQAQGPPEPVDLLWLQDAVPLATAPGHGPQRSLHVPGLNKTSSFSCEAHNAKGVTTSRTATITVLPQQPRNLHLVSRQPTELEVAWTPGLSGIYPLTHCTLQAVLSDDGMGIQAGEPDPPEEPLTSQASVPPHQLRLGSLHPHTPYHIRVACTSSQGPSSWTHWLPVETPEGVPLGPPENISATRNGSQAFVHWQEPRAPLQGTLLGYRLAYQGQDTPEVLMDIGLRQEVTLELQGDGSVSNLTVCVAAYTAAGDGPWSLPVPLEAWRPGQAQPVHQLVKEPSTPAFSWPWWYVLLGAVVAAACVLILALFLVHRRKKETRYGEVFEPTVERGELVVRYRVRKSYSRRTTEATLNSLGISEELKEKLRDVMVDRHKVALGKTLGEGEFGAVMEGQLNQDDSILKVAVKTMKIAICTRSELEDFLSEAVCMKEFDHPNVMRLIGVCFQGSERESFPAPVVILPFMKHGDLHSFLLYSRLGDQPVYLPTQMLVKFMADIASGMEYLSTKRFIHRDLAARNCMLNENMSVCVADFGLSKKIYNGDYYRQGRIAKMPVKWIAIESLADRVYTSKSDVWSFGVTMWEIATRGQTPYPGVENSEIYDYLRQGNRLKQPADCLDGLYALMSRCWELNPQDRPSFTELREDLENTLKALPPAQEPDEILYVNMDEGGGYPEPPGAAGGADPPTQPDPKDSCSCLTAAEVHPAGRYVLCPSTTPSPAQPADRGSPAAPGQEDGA

[16] = tested on: AXL signaling pathway; experiment: AXL signaling in BaF3/TEL-AXL cells, Western blot; type: cell-based; conditions: 1 h
Outline: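 BaF3/TEL-AXL cells in exponential growth were exposed to the test compound at the indicated concentrations for 1 h. Cells were lysed in 1× SDS sample buffer, run on 10% SDS-PAGE and transferred to nitrocellulose.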

[17] = 20 mg/kg po qd, 7 consecutive days

| SMILES | IC50 [2] | p-AKT level [3] | p-STAT3 level [3] | TGI [1, 17] | body weight of tumor-bearing mice during the treatment [1] | AUC(0-inf) ([4]; iv, 5 mg/kg) | AUC(0-t) ([4]; iv, 5 mg/kg) | clearance ([4]; iv, 5 mg/kg) | half-life ([4]; iv, 5 mg/kg) | AUC(0-inf) ([4]; po, 10 mg/kg) | AUC(0-t) ([4]; po, 10 mg/kg) | Cmax ([4]; po, 10 mg/kg) | Tmax ([4]; po, 10 mg/kg) | bioavailability ([4]; po, 10 mg/kg) | half-life ([4]; po, 10 mg/kg) | also measured |
| --- | --- | --- | --- | --- | --- | --- | --- | --- | --- | --- | --- | --- | --- | --- | --- | --- |
| Nc1nc(Nc2ccc3c(c2)CC[C@@H](N2CCCC2)CC3)nn1-c1cc2c(nn1)-c1ccccc1CCC2 [BGB324, reference compound] | 0.0951 ± 0.0037 µM | significantly inhibited | significantly inhibited | – | – | – | – | – | – | – | – | – | – | – | – | TGI ([1]; 50 mg/kg po bid): 92.0% |
| COc1cc2ncnc(Oc3ccc(NC(=O)c4c5n(n(-c6cccc(F)c6)c4=O)CCCC5)cc3F)c2cc1OC [Compound 18] | < 0.0001 µM | – | – | 93.4% | no significant body weight loss | 42.1 µg·h/mL | 34.8 µg·h/mL | 0.123 L/h/kg | 10.4 h | 16 µg·h/mL | 15.9 µg·h/mL | 2.97 µg/mL | 2 h | 22.9% | 3.24 h | TGI ([1]; 4 mg/kg po qd, 7 consecutive days): 89.5% |
| COc1cc2nccc(Oc3ccc(NC(=O)c4c5n(n(-c6ccc(F)cc6)c4=O)CCCC5)cc3)c2cc1OC [Compound 59] | 0.0015 ± 0.0004 µM | significantly inhibited | significantly inhibited | 89.4% | no significant body weight loss | 21.6 µg·h/mL | 20.5 µg·h/mL | 0.232 L/h/kg | 1.67 h | 14.9 µg·h/mL | 14.8 µg·h/mL | 2.3 µg/mL | 1 h | 36.1% | 2.94 h | cell viability of SNU449 cells [5]: no significant inhibitory effects; intratumoral AXL phosphorylation (p-AXL) [6]: robust inhibitions; NCI-H1299 cell migration [7]: significant reduction; SNU449 cell invasion [8]: significant inhibition; IC50 [9]: 0.0173 µM; GAS6-induced downregulation of E-cadherin expression [10]: significantly reversed; Inhibition rate, other 55 tested kinases [11]: less than 50%; cell viability of NCI-H1299 cells [12]: no significant inhibitory effects; GAS6-accelerated wound healing [13]: obviously inhibited; IC50 [14]: 0.535 µM; IC50 [15]: 0.0035 ± 0.0008 µM; p-ERK [3]: marginally inhibited; phosphorylation of AXL induced by GAS6 [3]: significantly inhibited; p-ERK [16]: a bit weaker inhibtion; phosphorylation of AKT [16]: dose-dependently inhibited; phosphorylation of AXL [16]: dose-dependently inhibited; phosphorylation of STAT3 [16]: dose-dependently inhibited |
